The text below walks through data of ChEMBL document CHEMBL3593174, “Amantelides A and B, Polyhydroxylated Macrolides with Differential Broad-Spectrum Cytotoxicity from a Guamanian Marine Cyanobacterium” (J Nat Prod, 2015).

In brackets after ≈: the same amount, converted by molar mass.

The subject of assay [1] is HeLa. The experiment in a line: Cytotoxicity against human HeLa cells after 48 hrs by MTT assay. The format is functional, cell-based. A digest of the protocol:
(§1)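 HeLa (3000) or HT29 (12 500 cells/well) grown in DMEM with 10% FBS, 5% CO2, 37 °C; treated with graded concentrations 24 h after seeding, DMSO solvent control, then incubated 48 h before MTT viability read-out; IC50 fitted from duplicate experiments.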

In assay [2] the test system is HT-29. Put plainly: Cytotoxicity against human HT-29 cells after 48 hrs by MTT assay. The format is functional, cell-based. The following applies: HT-29, 48 h. In a few lines: as §1
For assay [3], the system named is HeLa. The experiment in a line: Cytotoxicity against human HeLa cells after 1 to 48 hrs by MTT assay. The format is functional, cell-based. In a few lines: (§2)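 HeLa and HT29 cultured in DMEM with 10% FBS at 37 °C, 5% CO2, exposed to graded concentrations for 1, 3, 6, 12, 24 or 48 h; MTT viability read-out, IC50 at each time point.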
Assay [4] deals with Lindra thalassiae. The experiment in a line: Antifungal activity against Lindra thalassiae assessed as growth inhibition at 62.5 ug/ml. The following applies: Lindriella thalassiae; read-out: GI. The format is functional. In a few lines:
(§3)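 Fungus (Lindra thalassiae, Dendryphiella salina or Fusarium sp.) exposed to sample dissolved in MeOH, serially diluted, added to molten YPM P/S agar; MeOH-only solvent controls plus media-only wells; triplicate wells; 1 mm2 plug of culture transferred per well, 26 °C. Scored when media controls fully covered by hyphae: hyphae-containing squares counted through window screen; % inhibition versus solvent control.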

Assay [5] in a line: Antifungal activity against Dendryphiella salina assessed as growth inhibition at 625 ug/ml. The format is functional. Conditions: Paradendryphiella salina. In a few lines: as §3
Assay [6] deals with Fusarium sp. The experiment in a line: Antifungal activity against Fusarium sp. assessed as growth inhibition at 625 ug/ml. Conditions: read-out: GI. The format is functional. A digest of the protocol:
as §3

The subject of assay [7] is HT-29. Put plainly: Cytotoxicity against human HT-29 cells after 1 to 48 hrs by MTT assay. The format is functional, cell-based. A digest of the protocol: as §2
Assay [8] has as its system Fusarium sp. Put plainly: Antifungal activity against Fusarium sp. assessed as growth inhibition at 62.5 ug/ml. The format is functional. Conditions: read-out: GI. A digest of the protocol:
as §3

Assay [9] in a line: Antifungal activity against Dendryphiella salina assessed as growth inhibition at 6.25 ug/ml. The format is functional. The following applies: Paradendryphiella salina. In a few lines: as §3
Assay [10] is described as follows: Antifungal activity against Dendryphiella salina assessed as growth inhibition at 62.5 ug/ml. The following applies: Paradendryphiella salina. The format is functional. In a few lines: as §3
A further assay relates to Staphylococcus aureus. Put plainly: Antimicrobial activity against Staphylococcus aureus ATCC 6538 after 24 hrs by broth microdilution method. The format is functional. Conditions: ATCC 6538, 24 h. In a few lines:
(§4)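 Broth microdilution in Mueller–Hinton broth; colony grown 6–8 h at 37 °C, adjusted to 0.5 McFarland then diluted 100-fold as inoculum. Treated 24 h at 37 °C, 150 rpm; 0.02% v/v resazurin added, fluorescence read at ex 530/em 590 nm. Oxacillin (S. aureus) or nalidixic acid (P. aeruginosa) positive controls, MHB-only sterility control; % inhibition relative to solvent control.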

Assay [11] relates to Lindra thalassiae. The experiment in a line: Antifungal activity against Lindra thalassiae assessed as growth inhibition at 6.25 ug/ml. The format is functional. Conditions: Lindriella thalassiae; read-out: GI. A digest of the protocol: as §3
In the next assay the test system is Pseudomonas aeruginosa. The experiment in a line: Antimicrobial activity against Pseudomonas aeruginosa ATCC 27853 after 24 hrs by broth microdilution method. The following applies: ATCC 27853, 24 h. The format is functional. A digest of the protocol: as §4
Assay [12] deals with Lindra thalassiae. The experiment in a line: Antifungal activity against Lindra thalassiae assessed as growth inhibition at 625 ug/ml. Conditions: Lindriella thalassiae; read-out: GI. The format is functional. In a few lines:
as §3

Assay [13] relates to Fusarium sp. The experiment in a line: Antifungal activity against Fusarium sp. assessed as growth inhibition at 6.25 ug/ml. The format is functional. The following applies: read-out: GI. A digest of the protocol:
as §3

As to `CC(=O)OC1CCCC(O)CCCC(O)CCCC(O)CCCC(O)CCCC(O)CCC[C@@H](O)C[C@@H](O)CCC/C(C)=C\C(=O)OC(C(C)(C)C)CC(O)CCC1` (some centres undefined), the IC50 worked out at 9.9 µM in the assay on HeLa [1] and 12 µM in the assay on HT-29 [2].
As for `C/C1=C/C(=O)OC(C(C)(C)C)CC(O)CCCC(O)CCCC(O)CCCC(O)CCCC(O)CCCC(O)CCCC(O)CCC[C@@H](O)C[C@@H](O)CCC1` (some centres undefined), the IC50 with HeLa [3], in the assay with HeLa [1], with HT-29 [7] and in the assay on HT-29 [2] was 0.87 µM each time. Further, the inhibition of growth at 62.5 µg/mL with Lindra thalassiae [4] and in the assay on Fusarium sp. [8] was 100% in each case. The growth inhibition (GI) in assay [5] turned out to be 100%; in assay [9], 0%; in assay [10], 60%. The inhibition of growth at 625 µg/mL in the assay with Fusarium sp. [6] and in the assay on Lindra thalassiae [12] was 100% in each case. Besides, the MIC against Staphylococcus aureus and with Pseudomonas aeruginosa was 32 µM (≈ 25.3 µg/mL) each time. In addition, the inhibition of growth at 6.25 µg/mL in the assay on Lindra thalassiae [11] was determined as 40%; in the assay on Fusarium sp. [13], 35%.
With `C[C@@H]1[C@H](O)[C@@H](C)/C=C/C=C/C=C/C=C/C=C/C=C/C=C/[C@H](O[C@@H]2O[C@H](C)[C@@H](O)[C@H](N)[C@@H]2O)C[C@@H]2O[C@](O)(C[C@@H](O)C[C@@H](O)[C@H](O)CC[C@@H](O)C[C@@H](O)CC(=O)O[C@H]1C)C[C@H](O)[C@H]2C(=O)O` [AMPHOTERICIN B], the inhibition of growth at 62.5 µg/mL in the assay on Lindra thalassiae [4] came to 21%; in the assay on Fusarium sp. [8] it was 6%. The IC50 with HeLa [1] and with HT-29 [2] was 10 µM each time. Moreover, the growth inhibition (GI) in [9] and in [10] was 100% in each case. The MIC with Staphylococcus aureus and in the assay on Pseudomonas aeruginosa was more than 100 µM throughout. Moreover, the inhibition of growth at 6.25 µg/mL is 0% in the assay on Lindra thalassiae [11] and 12% with Fusarium sp. [13].
For the molecule `CC(=O)OC1CCCC(OC(C)=O)CCCC(OC(C)=O)CCCC(OC(C)=O)CCC[C@@H](OC(C)=O)C[C@@H](OC(C)=O)CCC/C(C)=C\C(=O)OC(C(C)(C)C)CC(OC(C)=O)CCCC(OC(C)=O)CCCC(OC(C)=O)CCC1` (some centres undefined), the figures for the IC50 in the assay on HeLa [1] and in the assay with HT-29 [2] were 18 µM and 58 µM, respectively.
